Source: ChEMBL document CHEMBL1142682, “Design, synthesis, and biological evaluation of novel potent and selective alphavbeta3/alphavbeta5 integrin dual inhibitors with improved bioavailability. Selection of the molecular core” (J Med Chem, 2005)

How the values were obtained:
Integrin alpha-5/beta-1 = Integrin alpha-5/beta-1 (Homo sapiens, UniProt P05556+P08648); test: In vitro inhibition of human alpha5-beta1 integrin binding in ELISA; format: protein-complex assay
In short: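 Human α5β1 coated at 3 µg/mL; blocking and binding at 30 °C. Biotinylated human fibronectin (1 µg/mL) with compounds 0.0001-20 µM, 2 h; NeutrAvidin-HRP 1 h 30 °C, OPD read at 492 nm. % inhibition vs buffer controls averaged over three determinations; IC50 by four-parameter fit.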

Integrin alpha-V/beta-5 = Integrin alpha-V/beta-5 (Homo sapiens, UniProt P06756+P18084); test: In vitro inhibition of human alphaV-beta5 integrin binding in ELISA; format: protein-complex assay
In short: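 Human αvβ5 coated at 1 µg/mL in Tris buffer with Ca, Mg, Mn; biotinylated human vitronectin (1 µg/mL) plus compounds (0.0001-20 µM) incubated 2 h, all at room temperature. NeutrAvidin-HRP, OPD development, absorbance 492 nm; IC50 from four-parameter fit of triplicate % inhibition relative to buffer controls.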

Caco-2 = test: In vitro CACO-2 cell permeability potency was determined; format: functional, cell-based; settings: Homo sapiens
Integrin alpha-V/beta-3 = Integrin alpha-V/beta-3 (Homo sapiens, UniProt P05106+P06756); test: In vitro inhibition of human alphaV-beta3 integrin binding in ELISA; format: protein-complex assay
In short: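 Plate-coated human αvβ3 (0.4 µg/mL) in Tris buffer with Ca, Mg, Mn; compounds 0.0001-20.0 µM with biotinylated human vitronectin (1 µg/mL), 2 h, room temperature throughout. NeutrAvidin-HRP detection, OPD read at 492 nm; % inhibition vs buffer controls from triplicate determinations, IC50 by four-parameter fit.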

[1] = molecular target: Integrin alpha-IIb/beta-3 (Homo sapiens, UniProt P05106+P08514); test: In vitro inhibition of human alphaIIb betaIIIa integrin binding in ELISA; format: protein-complex assay
In short: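 Immobilized human fibrinogen (10 µg/mL coat, overnight 4 °C, Tris/Ca buffer pH 7.5) bound by human GPIIbIIIa (40 µg/mL) with compounds 0.027-20.0 µM, 1 h 37 °C; bound receptor detected with anti-GPIIbIIIa mAb then HRP anti-mouse IgG, OPD development, A492. % inhibition vs buffer controls, mean of three determinations; IC50 by four-parameter fit.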

[2] = Maximum concentration in mouse plasma upon 50 mpk peroral administration (n=3); format: ADME, organism-based; design: dose 50 mpk, route oral; settings: po, 50 mg/kg
[3] = Area under curve for the compound was determined at infinity in mouse upon 50 mpk peroral administration; format: ADME; settings: in vivo, po, 50 mg/kg
[4] = Extension in area under curve for the compound was determined in mouse upon 5 mpk intravenous administration; format: ADME; settings: in vivo, 5 mg/kg
[5] = Half life in mouse upon 5 mpk intravenous administration; format: ADME, organism-based; settings: in vivo, 5 mg/kg
[6] = Half life in mouse upon 50 mpk peroral administration; format: ADME, organism-based; settings: in vivo, po, 50 mg/kg
[7] = Extension in area under curve for the compound was determined in mouse upon 50 mpk peroral administration; format: ADME; settings: in vivo, po, 50 mg/kg
[8] = Area under curve for the compound was determined at infinity in mouse upon 5 mpk intravenous administration; format: ADME; settings: in vivo, 5 mg/kg
[9] = Oral bioavailability in mouse (dose 50 mg/kg); format: ADME, organism-based; settings: in vivo
[10] = Maximum clearance in mouse upon 5 mpk intravenous administration; format: ADME, organism-based; settings: in vivo, 5 mg/kg
[11] = Mean residence time for the compound was determined in mouse upon 5 mpk intravenous administration; format: ADME, organism-based; settings: in vivo, 5 mg/kg
[12] = Maximum time required to reach maximum plasma concentration in mouse upon 50 mpk peroral administration (n=3); Range = 0.25-0.50 hr; format: ADME, organism-based; settings: po, 50 mg/kg
[13] = Apparent volume of distribution during the terminal phase was determined in mouse upon 5 mpk intravenous administration; format: ADME, organism-based; settings: in vivo, 5 mg/kg, read-out: Vz

Chain of Integrin alpha-IIb/beta-3 (P05106 27-788 limits assumed): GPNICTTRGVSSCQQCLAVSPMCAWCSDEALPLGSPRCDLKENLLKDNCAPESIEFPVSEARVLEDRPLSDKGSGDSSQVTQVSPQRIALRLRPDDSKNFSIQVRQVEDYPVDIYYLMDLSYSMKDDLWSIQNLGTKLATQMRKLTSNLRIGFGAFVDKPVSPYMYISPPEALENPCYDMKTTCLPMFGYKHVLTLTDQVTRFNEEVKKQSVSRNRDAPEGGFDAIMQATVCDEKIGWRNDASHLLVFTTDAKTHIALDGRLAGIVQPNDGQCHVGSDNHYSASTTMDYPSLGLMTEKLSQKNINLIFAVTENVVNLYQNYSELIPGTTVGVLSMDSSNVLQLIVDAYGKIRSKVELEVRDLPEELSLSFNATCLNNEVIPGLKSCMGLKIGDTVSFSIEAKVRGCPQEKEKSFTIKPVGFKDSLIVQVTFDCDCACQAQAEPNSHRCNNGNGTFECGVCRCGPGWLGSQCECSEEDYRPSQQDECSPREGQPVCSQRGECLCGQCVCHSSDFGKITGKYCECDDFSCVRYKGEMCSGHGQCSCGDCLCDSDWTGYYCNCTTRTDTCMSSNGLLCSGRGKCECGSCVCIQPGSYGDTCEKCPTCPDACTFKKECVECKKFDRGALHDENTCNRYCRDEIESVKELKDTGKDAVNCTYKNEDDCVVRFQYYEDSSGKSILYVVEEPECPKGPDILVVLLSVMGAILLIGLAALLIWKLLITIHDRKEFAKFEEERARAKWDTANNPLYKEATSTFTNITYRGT
Chain of Integrin alpha-IIb/beta-3 (P08514 32-887 limits assumed): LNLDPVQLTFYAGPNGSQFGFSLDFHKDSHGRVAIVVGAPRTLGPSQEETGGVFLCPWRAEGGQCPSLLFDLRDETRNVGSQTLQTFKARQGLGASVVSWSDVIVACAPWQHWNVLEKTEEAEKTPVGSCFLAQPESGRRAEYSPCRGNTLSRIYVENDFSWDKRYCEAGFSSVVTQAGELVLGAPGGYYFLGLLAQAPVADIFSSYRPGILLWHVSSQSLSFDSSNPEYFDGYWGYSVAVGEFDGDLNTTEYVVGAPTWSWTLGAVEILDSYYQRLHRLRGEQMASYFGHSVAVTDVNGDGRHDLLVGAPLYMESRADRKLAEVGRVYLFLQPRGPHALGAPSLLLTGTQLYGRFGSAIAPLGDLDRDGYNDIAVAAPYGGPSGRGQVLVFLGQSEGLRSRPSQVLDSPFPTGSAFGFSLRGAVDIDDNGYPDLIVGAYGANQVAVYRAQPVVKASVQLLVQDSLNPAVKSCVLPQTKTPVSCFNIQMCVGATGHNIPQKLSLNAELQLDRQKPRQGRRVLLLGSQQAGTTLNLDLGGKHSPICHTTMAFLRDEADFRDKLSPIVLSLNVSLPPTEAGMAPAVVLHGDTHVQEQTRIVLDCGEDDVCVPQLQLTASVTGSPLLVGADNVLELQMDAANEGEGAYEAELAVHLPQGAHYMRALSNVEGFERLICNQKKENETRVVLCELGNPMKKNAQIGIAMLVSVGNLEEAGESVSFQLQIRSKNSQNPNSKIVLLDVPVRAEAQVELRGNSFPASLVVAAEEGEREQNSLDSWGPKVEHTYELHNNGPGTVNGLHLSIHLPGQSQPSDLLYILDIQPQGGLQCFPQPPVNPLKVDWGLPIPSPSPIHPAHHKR
Chain of Integrin alpha-IIb/beta-3 (P08514 891-1039 limits assumed): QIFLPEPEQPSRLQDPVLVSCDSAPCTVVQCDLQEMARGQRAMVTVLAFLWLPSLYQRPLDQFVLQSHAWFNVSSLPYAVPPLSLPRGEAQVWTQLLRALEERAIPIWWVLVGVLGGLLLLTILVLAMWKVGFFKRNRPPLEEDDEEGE
Chain of Integrin alpha-V/beta-3 (P05106 27-788 limits assumed): as the sequence (P05106 27-788 limits assumed) above
Chain of Integrin alpha-V/beta-3 (P06756 31-889 limits assumed): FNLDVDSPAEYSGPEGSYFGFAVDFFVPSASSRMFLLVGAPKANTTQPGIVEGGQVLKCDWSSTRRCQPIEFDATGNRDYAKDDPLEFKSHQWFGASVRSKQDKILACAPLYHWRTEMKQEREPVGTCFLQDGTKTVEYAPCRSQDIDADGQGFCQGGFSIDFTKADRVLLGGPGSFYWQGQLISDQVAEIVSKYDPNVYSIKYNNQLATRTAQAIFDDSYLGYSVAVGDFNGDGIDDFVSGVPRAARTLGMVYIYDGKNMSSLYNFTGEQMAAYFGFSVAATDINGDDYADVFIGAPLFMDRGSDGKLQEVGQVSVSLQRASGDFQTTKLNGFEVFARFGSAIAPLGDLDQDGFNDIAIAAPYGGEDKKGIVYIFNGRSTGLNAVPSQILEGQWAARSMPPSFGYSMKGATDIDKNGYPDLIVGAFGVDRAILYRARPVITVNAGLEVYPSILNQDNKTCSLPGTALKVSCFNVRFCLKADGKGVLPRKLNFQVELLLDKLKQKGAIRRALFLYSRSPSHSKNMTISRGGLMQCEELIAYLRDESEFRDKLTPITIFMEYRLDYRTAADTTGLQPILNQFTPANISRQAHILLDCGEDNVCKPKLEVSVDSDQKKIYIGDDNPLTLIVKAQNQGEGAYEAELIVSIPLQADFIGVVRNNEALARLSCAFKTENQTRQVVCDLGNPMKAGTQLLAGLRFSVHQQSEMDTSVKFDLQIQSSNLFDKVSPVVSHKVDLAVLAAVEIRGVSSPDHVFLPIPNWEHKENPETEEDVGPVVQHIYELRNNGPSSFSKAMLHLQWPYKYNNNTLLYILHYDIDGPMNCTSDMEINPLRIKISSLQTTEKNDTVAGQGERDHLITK
Chain of Integrin alpha-V/beta-3 (P06756 891-1048 limits assumed): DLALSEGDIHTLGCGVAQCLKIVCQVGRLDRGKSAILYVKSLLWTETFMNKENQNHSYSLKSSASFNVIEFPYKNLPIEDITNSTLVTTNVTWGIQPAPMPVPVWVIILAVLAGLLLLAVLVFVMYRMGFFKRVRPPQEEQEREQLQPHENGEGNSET
Chain of Integrin alpha-V/beta-5 (P06756 31-889 limits assumed): as the sequence (P06756 31-889 limits assumed) above
Chain of Integrin alpha-V/beta-5 (P06756 891-1048 limits assumed): as the sequence (P06756 891-1048 limits assumed) above
Chain of Integrin alpha-V/beta-5 (P18084 24-799 limits assumed): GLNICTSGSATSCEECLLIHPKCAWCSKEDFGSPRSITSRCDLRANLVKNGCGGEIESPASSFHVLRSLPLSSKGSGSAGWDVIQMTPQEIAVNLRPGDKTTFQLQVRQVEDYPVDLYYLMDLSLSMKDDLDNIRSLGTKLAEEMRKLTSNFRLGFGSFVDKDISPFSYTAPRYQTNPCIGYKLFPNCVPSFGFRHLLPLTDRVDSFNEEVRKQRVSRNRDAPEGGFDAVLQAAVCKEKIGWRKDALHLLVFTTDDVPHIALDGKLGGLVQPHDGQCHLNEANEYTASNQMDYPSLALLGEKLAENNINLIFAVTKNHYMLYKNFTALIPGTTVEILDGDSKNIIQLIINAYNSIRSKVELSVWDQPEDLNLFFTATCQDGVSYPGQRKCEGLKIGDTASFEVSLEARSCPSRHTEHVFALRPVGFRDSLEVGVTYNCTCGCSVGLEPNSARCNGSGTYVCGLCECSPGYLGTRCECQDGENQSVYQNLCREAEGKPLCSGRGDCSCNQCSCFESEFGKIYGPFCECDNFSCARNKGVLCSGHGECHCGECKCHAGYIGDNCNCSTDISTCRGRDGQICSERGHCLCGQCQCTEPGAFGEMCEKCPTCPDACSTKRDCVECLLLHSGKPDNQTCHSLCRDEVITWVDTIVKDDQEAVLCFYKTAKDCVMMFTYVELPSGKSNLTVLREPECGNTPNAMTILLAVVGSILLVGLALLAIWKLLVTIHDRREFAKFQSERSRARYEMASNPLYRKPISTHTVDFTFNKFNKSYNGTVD

| IC50 (Integrin alpha-5/beta-1) [nM] | IC50 (Integrin alpha-V/beta-5) [nM] | IC50 (Integrin alpha-V/beta-3) [nM] | IC50 [1] [nM] | Cmax [2] [ng/mL] | AUC inf [3] [ng·h/mL] | Ext AUC [4] [%] | half-life [5] [min] | half-life [6] [min] | Ext AUC [7] [%] | AUC inf [8] [ng·h/mL] | bioavailability [9] [%] | clearance [10] [mL/min/kg] | MRT [11] [min] | Tmax [12] [min] | Vd [13] [L/kg] | Structure (SMILES) | Permeability (Caco-2) [AB cm/s] |
| --- | --- | --- | --- | --- | --- | --- | --- | --- | --- | --- | --- | --- | --- | --- | --- | --- | --- |
| > 20000 | 2.5 | 470 | > 20000 | – | – | – | – | – | – | – | – | – | – | – | – | O=C(O)CCn1ccc2cc(OCCCNc3ccccn3)ccc21 | 6e-06 |
| > 20000 | 420 | 33 | > 20000 | 16200 | 14600 | 2 | 5.4 | 115 | 1 | 1280 | 114 | 65.1 | 6.6 | 30 | 0.5 | CNc1cccc(CCOc2ccc3c(CCC(=O)O)coc3c2)n1 | 1.7e-05 |
| 15000 | 210 | 49 | > 20000 | 38300 | 64000 | 3 | 93.6 | 143 | 7 | 7100 | 90 | 11.7 | 103 | 30 | 1.58 | CNc1cccc(CCOc2ccc3c(ccn3CCC(=O)O)c2)n1 | 6e-06 |
| 7800 | 140 | 30 | > 20000 | 27500 | 36700 | 1 | 44.4 | 140 | 5 | 5040 | 73 | 16.5 | 33.6 | 30 | 1.05 | CNc1cccc(CCOc2ccc3c(CCC(=O)O)csc3c2)n1 | 1.6e-05 |
